pIC50, pKd, pKi: −log10 of the molar value. Calls of active or inactive are those of the source.
What was measured:
[1] = molecular target: T1, Metabotropic glutamate receptor 5 (Homo sapiens, UniProt P41594); experiment: Displacement of [3H]ABP688 from human mGluR5 receptor expressed in L (tk-) cells; type: cell-based
[2] = molecular target: T2, Metabotropic glutamate receptor 5 (Rattus norvegicus, UniProt P31424); experiment: Displacement of [3H]ABP688 from mGluR5 in rat brain membrane; type: cell membranes
T2 sequence (P31424 whole entry): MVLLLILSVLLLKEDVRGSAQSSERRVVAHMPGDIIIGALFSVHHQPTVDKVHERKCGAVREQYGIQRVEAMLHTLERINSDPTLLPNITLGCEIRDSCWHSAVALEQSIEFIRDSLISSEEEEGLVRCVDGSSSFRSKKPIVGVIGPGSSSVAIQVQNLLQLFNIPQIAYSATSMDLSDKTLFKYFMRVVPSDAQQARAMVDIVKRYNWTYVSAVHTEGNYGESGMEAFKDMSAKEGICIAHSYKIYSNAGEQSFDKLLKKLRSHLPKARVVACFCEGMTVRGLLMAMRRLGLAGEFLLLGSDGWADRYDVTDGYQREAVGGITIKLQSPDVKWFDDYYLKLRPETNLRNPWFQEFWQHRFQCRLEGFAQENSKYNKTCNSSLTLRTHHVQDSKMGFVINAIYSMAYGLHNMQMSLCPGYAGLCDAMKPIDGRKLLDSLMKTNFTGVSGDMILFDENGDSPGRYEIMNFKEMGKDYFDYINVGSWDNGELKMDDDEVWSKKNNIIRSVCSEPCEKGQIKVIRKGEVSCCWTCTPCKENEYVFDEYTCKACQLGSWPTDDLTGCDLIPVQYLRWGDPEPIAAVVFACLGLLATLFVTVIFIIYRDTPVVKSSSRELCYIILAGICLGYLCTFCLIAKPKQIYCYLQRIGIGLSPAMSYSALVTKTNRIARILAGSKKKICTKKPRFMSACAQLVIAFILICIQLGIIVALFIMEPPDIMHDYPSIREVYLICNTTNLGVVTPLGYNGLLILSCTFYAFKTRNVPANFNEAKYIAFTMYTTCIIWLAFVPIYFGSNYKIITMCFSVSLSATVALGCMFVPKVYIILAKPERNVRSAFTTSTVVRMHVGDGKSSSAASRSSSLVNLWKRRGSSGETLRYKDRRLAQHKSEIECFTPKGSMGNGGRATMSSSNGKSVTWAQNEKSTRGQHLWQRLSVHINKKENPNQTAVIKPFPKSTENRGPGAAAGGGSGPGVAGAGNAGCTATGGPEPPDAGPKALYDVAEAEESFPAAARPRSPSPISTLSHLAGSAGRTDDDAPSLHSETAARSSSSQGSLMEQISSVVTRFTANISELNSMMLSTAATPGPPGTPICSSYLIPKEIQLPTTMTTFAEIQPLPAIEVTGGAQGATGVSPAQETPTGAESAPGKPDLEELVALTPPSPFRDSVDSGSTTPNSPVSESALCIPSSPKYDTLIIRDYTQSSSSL

[3] = molecular target: Metabotropic glutamate receptor 1 (Homo sapiens) (UniProt Q13255); experiment: Activity at human recombinant mGluR1 expressed in L(tk-) cells assessed as inhibition of quisqualate-induced phosphoinositol accumulation at 10 uM; type: functional, cell-based
Metabotropic glutamate receptor 1 (Homo sapiens), sequence (Q13255 19-1194 limits assumed): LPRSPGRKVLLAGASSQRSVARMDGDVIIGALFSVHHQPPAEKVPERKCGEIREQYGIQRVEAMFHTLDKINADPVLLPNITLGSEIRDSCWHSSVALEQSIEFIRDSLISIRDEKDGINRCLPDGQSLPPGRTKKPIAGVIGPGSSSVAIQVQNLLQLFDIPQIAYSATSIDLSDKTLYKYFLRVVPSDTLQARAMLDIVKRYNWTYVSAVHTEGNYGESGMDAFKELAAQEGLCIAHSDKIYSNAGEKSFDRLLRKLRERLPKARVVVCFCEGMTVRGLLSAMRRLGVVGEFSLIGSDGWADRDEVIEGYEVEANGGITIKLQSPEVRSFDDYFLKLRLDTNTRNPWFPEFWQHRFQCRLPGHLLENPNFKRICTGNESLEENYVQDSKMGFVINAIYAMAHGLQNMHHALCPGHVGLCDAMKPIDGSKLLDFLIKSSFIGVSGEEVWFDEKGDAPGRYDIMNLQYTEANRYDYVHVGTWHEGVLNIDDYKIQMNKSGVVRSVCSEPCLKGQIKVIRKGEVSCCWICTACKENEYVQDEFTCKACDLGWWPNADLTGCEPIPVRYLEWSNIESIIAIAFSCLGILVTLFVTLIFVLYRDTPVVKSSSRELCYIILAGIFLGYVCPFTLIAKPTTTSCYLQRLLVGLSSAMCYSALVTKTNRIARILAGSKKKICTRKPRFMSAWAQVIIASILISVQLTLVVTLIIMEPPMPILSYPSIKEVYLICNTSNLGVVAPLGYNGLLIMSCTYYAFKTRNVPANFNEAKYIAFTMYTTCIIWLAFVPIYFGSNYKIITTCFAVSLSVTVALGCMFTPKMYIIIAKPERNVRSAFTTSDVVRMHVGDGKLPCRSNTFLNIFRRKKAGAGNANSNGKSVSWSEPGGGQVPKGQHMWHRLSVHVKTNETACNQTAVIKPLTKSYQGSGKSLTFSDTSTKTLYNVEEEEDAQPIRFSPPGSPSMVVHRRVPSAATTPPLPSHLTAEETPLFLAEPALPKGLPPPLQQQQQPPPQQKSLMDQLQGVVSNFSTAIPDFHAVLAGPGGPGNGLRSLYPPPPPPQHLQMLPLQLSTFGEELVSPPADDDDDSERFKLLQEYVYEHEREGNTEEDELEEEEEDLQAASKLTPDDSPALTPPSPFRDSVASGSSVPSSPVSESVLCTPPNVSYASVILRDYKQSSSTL
Procedure, shortened: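 Inhibition of quisqualate (40 µM)-stimulated PI accumulation in hmGluR1-expressing cells cultured in glutamate-free DMEM (2 mM L-glutamine, proline, 10% dialyzed FCS, geneticin). Percent control ± SD, n = 3 independent determinations, each in triplicate.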

[4] = molecular target: T1, Metabotropic glutamate receptor 5; experiment: Activity at human recombinant mGluR5 expressed in L(tk-) cells assessed as inhibition of glutamate-induced calcium release; type: functional, cell-based
[5] = molecular target: T1, Metabotropic glutamate receptor 5; experiment: Activity at human recombinant mGluR5 expressed in L(tk-) cells assessed as inhibition of quisqualate-induced phosphoinositol accumulation; type: functional, cell-based
[6] = molecular target: T1, Metabotropic glutamate receptor 5; experiment: Displacement of [3H]M-MPEP from human mGluR5 receptor expressed in L (tk-) cells; type: cell-based
Procedure, shortened: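 Membranes from L(tk-) cells expressing recombinant human mGluR5, incubated with 2 nM [3H]-M-MPEP over a range of competitor concentrations. Non-specific binding was taken with 1 µM unlabeled M-MPEP. Readout is percent specific binding.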

[7] = molecular target: Metabotropic glutamate receptor 1 (Homo sapiens) (UniProt Q13255); experiment: Activity at human recombinant mGluR1 expressed in L(tk-) cells assessed as basal phosphoinositol level
Brain [8] = experiment: Drug level in Wistar rat brain at 4 ug/kg, iv after 5 mins; type: ADME, organism-based; details: in vivo, 0.004 mg/kg
Procedure, shortened: (§1)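 Male Wistar rats (220–250 g) given 4 µg/kg [3H]ABP688 in EtOH/5% glucose (1:99), 1 mL/kg, into the exposed femoral vein under light isoflurane. n = 3 per time point; plasma and tissues collected, total radioactivity by scintillation, parent by LC-radiodetection with unlabeled internal standard. Bi-exponential compartmental PK analysis.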

[9] = Volume of distribution in Wistar rat at 4 ug/kg, iv; type: ADME, organism-based; details: in vivo, 0.004 mg/kg, read-out: Vss; procedure, shortened: as §1
[10] = Protein binding in rat plasma as percentage unbound; type: ADME, cell-free
Procedure, shortened: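 Rat or human plasma spiked with [3H]ABP688 (50–500,000 pg/mL) and ultrafiltered at 37 °C through a 30 kDa cut-off device. Radioactivity in ultrafiltrate (Cu) and in sample before filtration (Cp) counted by liquid scintillation; fu (%) = Cu/Cp·100.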

[11] = Metabolic stability assessed as intrinsic clearance in human liver microsomes; type: ADME, Microsome
Procedure, shortened: (§2)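 Pooled liver microsomes (male Sprague-Dawley rat; mixed-gender Caucasian human), 0.2 mg protein/mL, incubated with [3H]ABP688 (0.92 µmol/L) for 40 min at 37 °C in 0.1 M sodium phosphate pH 7.4 containing 4 mM UDPGA, 1 mM β-NADPH and 5 mM MgCl2. Parent depletion tracked by on-line radio-HPLC; intrinsic clearance from parent kinetics.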

Rattus norvegicus = experiment: Drug uptake in Wistar rat at 4 ug/kg, iv; type: ADME, organism-based; details: in vivo, 0.004 mg/kg; procedure, shortened: as §1
[12] = molecular target: T2, Metabotropic glutamate receptor 5; experiment: Binding affinity at mGluR5 in rat brain membrane; type: cell membranes
Procedure, shortened: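 Rat whole-brain membranes in Na-HEPES buffer (110 mM NaCl, 1.2 mM MgCl2, 5 mM KCl, 2.5 mM CaCl2), pH 8.0. Competition against fixed 1.5 nM [3H]ABP688, equilibrated 60 min at 37 °C, then filtered on glass-fibre and counted by liquid scintillation, in triplicate. Ki derived by Cheng–Prusoff from non-linear curve fits.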

[13] = Ratio of drug levels in brain to plasma in Wistar rat at 4 ug/kg, iv; type: ADME, organism-based; details: brain and plasma, 0.004 mg/kg
Procedure, shortened: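 Male Wistar rats (220–250 g) given 4 µg/kg [³H]ABP688 iv into the surgically exposed femoral vein under slight isoflurane anaesthesia, in EtOH/glucose 5% (1:99 v/v) at 1 mL/kg. Groups of n = 3 per sampling time over about 2.5 h. Plasma and brain were taken. Total radioactivity was read by liquid scintillation, and parent compound by LC-RID with unlabelled internal standard. Values are means ± SD.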

[14] = Metabolic stability assessed as intrinsic clearance in Sprague-Dawley rat liver microsomes; type: ADME, Microsome; procedure, shortened: as §2
Plasma [15] = experiment: Drug distribution in rat plasma; type: ADME, cell-free
Procedure, shortened: (§3)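 Fresh heparinized rat or human blood spiked with [3H]ABP688 (5–500,000 pg/mL) at 37 °C. Plasma separated by centrifugation (1500g, 10 min, 37 °C), total radioactivity counted in plasma and blood, hematocrit measured (n = 3). Plasma fraction fP (%) = (Cp/Cb)·(1−H)·100.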

Plasma [16] = experiment: Drug distribution in human plasma; type: ADME, cell-free; procedure, shortened: as §3
Brain [17] = experiment: Drug uptake in Wistar rat brain at 4 µg/kg, iv; details: in vivo

T1 sequence (P41594 whole entry): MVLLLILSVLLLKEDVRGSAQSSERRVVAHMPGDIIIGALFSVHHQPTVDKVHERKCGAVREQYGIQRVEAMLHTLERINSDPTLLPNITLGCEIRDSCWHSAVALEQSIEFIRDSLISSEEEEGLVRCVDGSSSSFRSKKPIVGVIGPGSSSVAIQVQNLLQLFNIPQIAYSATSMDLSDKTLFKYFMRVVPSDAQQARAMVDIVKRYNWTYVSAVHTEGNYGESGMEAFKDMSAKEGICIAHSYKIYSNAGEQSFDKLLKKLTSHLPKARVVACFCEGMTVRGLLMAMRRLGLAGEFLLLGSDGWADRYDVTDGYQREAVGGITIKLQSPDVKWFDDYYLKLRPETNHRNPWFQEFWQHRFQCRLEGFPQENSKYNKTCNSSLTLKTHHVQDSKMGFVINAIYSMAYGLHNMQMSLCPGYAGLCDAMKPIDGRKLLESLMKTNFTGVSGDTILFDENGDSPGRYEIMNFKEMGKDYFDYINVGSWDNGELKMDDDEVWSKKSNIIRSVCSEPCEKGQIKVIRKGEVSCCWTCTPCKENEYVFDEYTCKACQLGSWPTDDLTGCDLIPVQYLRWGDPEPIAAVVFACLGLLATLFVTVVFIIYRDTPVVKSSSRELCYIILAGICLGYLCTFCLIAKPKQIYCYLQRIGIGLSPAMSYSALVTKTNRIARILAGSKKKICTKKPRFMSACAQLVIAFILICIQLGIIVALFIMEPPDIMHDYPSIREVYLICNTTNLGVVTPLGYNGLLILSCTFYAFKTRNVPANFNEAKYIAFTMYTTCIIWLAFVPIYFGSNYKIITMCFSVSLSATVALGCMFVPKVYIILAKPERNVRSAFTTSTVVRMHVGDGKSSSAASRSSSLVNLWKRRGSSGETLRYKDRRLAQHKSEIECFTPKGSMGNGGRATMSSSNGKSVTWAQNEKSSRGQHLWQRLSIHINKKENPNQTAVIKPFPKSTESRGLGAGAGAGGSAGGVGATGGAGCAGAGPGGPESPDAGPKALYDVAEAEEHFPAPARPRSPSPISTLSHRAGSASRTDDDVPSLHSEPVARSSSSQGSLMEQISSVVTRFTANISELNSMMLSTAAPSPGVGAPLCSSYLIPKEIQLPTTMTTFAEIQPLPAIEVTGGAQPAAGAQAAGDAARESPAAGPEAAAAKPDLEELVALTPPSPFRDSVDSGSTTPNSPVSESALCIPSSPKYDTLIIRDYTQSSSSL

SMILES: CO/N=C1/C=C(C#Cc2cccc(C)n2)CCC1
- pKi [1]: 8.77
- pKi [2]: 8.74
- Activity [3]: inactive
- pIC50 [4]: 8.64
- pIC50 [5]: 8.62
- pIC50 [6]: 8.15
- pKi [6]: 8.46
- Activity [7]: inactive

SMILES: COc1cccc(C#Cc2cccc(C)n2)c1 [M-MPEP]
- pKi [2]: 7.96

SMILES: CCOC(=O)[C@]12CC1/C(=N\O)c1ccccc1O2 (some centres not stated) [CPCCOET]
- pKi [1]: < 4.00
- pKi [2]: < 5.00

SMILES: [3H]C([3H])([3H])O/N=C1/C=C(C#Cc2cccc(C)n2)CCC1
- Activity (Brain [8]): 21 pmol/g
- Vd [9]: 11 L/kg
- fraction unbound [10]: 0.068
- microsomal CLint [11]: 150 µL/min/mg
- Drug uptake (Rattus norvegicus): 21 %ID
- pKd [12]: 8.64
- Kp [13]: 20
- microsomal CLint [14]: 150 µL/min/mg
- Activity (Plasma [15]): 76%
- Activity (Plasma [16]): 92%
- Drug uptake (Brain [17]): 0.8 %ID

Source: ChEMBL document CHEMBL1144571, “ABP688, a novel selective and high affinity ligand for the labeling of mGlu5 receptors: identification, in vitro pharmacology, pharmacokinetic and biodistribution studies” (Bioorg Med Chem, 2007)
